This is an account of results in ChEMBL document CHEMBL2417357, “Synthesis and antiprotozoal activities of benzyl phenyl ether diamidine derivatives” (Eur J Med Chem, 2013).

Calls of active or inactive are those of the source. The calls are words filed in the database; no cut-off is given here.

What is called IC50 is the concentration at which inhibition is half-maximal. A high value points to lower potency.

For series [1], the system named is Trypanosoma brucei rhodesiense. The series can be described thus: Antitrypanosomal activity against Trypanosoma brucei rhodesiense STIB900 after 72 hrs by Alamar blue assay. It counts as functional, organism-based. The settings on record: STIB900, 72 h. A general note: Alamar Blue is a resazurin reagent that responds to reducing activity.
A short description of series [2]: Selectivity index, ratio of IC50 for rat L6 cells to IC50 for amastigotes of Leishmania donovani. The format is toxicity, cell-based. The settings on record: read-out: Ratio IC50. The gist of the method:
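SI = IC50 in rat L6 myoblasts / IC50 against L. donovani MHOM/SD/62/IS-CL2D axenic amastigotes. The amastigote IC50 is the average of at least two determinations; the L6 IC50 is the average of duplicates.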

Series [3] is described as follows: Selectivity index, ratio of IC50 for rat L6 cells to IC50 for chloroquine-resistant Plasmodium falciparum K1. The format is toxicity, cell-based. Conditions: read-out: Ratio IC50. The gist of the method:
(§1)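 SI = IC50 in rat L6 myoblasts / IC50 against the parasite (T. b. rhodesiense STIB900 or P. falciparum K1). Each IC50 is the average of duplicate determinations.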

The test system of series [4] is Plasmodium falciparum. The series can be described thus: Antiplasmodial activity against chloroquine-resistant Plasmodium falciparum K1. The format is functional, organism-based. The gist of the method: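 Chloroquine-resistant K1 strain tested in vitro. IC50 is the average of duplicate determinations.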
The subject of series [5] is Leishmania donovani. As to the kind of experiment: Antileishmanial activity against amastigotes of Leishmania donovani MHOM/SD/62/IS-CL2D. It counts as functional, organism-based. The gist of the method:
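Axenic amastigotes of L. donovani MHOM/SD/62/IS-CL2D; IC50 taken as the average of at least two determinations.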

Series [6] can be described thus: Selectivity index, ratio of IC50 for rat L6 cells to IC50 for Trypanosoma brucei rhodesiense STIB900. It counts as toxicity, cell-based. Conditions: read-out: Ratio IC50. The gist of the method: as §1
For series [7], the system named is Trypanosoma brucei rhodesiense. As to the kind of experiment: Antitrypanosomal activity against Trypanosoma brucei rhodesiense STIB900 infected in NMRI mouse assessed as mean survival days at 5 mg/kg, ip administered for 4 days. It counts as functional. Conditions: route intraperitoneal. The gist of the method: (§2)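 Female NMRI mice, acute infection model with T. b. rhodesiense STIB900. Compound given as a single daily dose for four days, intraperitoneally or orally. Cure means survival to 60 days post-infection without parasitaemia relapse. Mean survival recorded in days.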

Series [8] deals with L6. As to the kind of experiment: Cytotoxicity against rat L6 cells after 72 hrs by Alamar blue assay. Conditions: L6, 72 h. The format is cell-based. The gist of the method: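 Rat L6 myoblast cells; cytotoxic IC50 taken as the average of duplicate determinations.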
The test system of series [9] is Trypanosoma brucei rhodesiense. The series can be described thus: Antitrypanosomal activity against Trypanosoma brucei rhodesiense STIB900 infected in NMRI mouse assessed as mean survival days at 25 mg/kg, po administered for 4 days. The format is functional. The gist of the method:
as §2

Series [10] deals with Trypanosoma brucei rhodesiense. The series can be described thus: Antitrypanosomal activity against Trypanosoma brucei rhodesiense STIB900 infected in NMRI mouse assessed as cured animal at 25 mg/kg, po administered for 4 days. More on the design: dose 25 mg/kg. It counts as functional, organism-based. The gist of the method:
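Acute model in female NMRI mice infected with T. b. rhodesiense STIB900. Single daily doses given for four days, intraperitoneally or orally. Mice surviving 60 days post-infection without parasitaemia relapse counted as cured; result reported as cured/infected out of 4 mice per group, with mean survival in days.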

In the case of `N=C(N)c1cccc(COc2ccc(C(=N)N)cc2Br)c1`, the IC50 in series [1] worked out at 0.005 µM; in series [4] it was 0.052 µM; in series [5], 1.86 µM; in series [8], 15.7 µM. Moreover, the selectivity ratio in series [2] is 8; in series [3] it was 302; in series [6], 3410. For the same compound, in series [7], the MSD is greater than 37.5 days.
`N=C(N)c1ccc(COc2ccc(Cl)cc2)cc1`: the IC50 in series [1] is 2.71 µM; in series [4], greater than 3.36 µM; in series [8], 20.7 µM. Moreover, the selectivity ratio was less than 6 in series [3] and 8 in series [6].
`N=C(N)c1cc(I)c(OCc2cccc([N+](=O)[O-])c2)c(I)c1`: the IC50 is 2.66 µM in series [1], 0.296 µM in series [4], 34.3 µM in [5] and 7.72 µM in series [8]. Moreover, the selectivity ratio is less than 1 in series [2], 26 in series [3] and 3 in series [6].
For `C[C@@H]1CC[C@H]2[C@@H](C)C(=O)O[C@@H]3O[C@@]4(C)CC[C@@H]1[C@]32OO4` [ARTEMISININ], the figures for the IC50 in series [4] and in series [8] were 0.0041 µM and greater than 319 µM, respectively.
As for `N=C(N)c1ccc(COc2ccc([N+](=O)[O-])cc2)cc1`, the IC50 is 4.41 µM in series [1], greater than 3.07 µM in series [4] and 79.2 µM in series [8]. Further, the selectivity ratio in [3] was less than 26; in series [6], 18.
For `N=C(N)c1ccc(OCCCCCOc2ccc(C(=N)N)cc2)cc1` [PENTAMIDINE], in series [7], the MSD is greater than 38 days.
With `N=C(N)c1ccc(OCc2ccc([N+](=O)[O-])cc2)c(I)c1`, the IC50 in series [1] is 1.9 µM; in series [4] it was 0.951 µM; in [5] it was greater than 50 µM; in series [8], 10.7 µM. Further, the selectivity ratio in [2] was less than 1; in series [3], 11; in series [6], 6.
In the case of `N=C(N)c1ccc(COc2ccc(C(=N)N)cc2Cl)cc1`, the IC50 in series [1] turned out to be 0.022 µM; in series [4] it was 0.006 µM; in series [5], 2.89 µM; in series [8], 3.2 µM. Further, the selectivity ratio in series [2] amounted to 1; in series [3] it was 552; in [6], 147. Moreover, the MSD in [7] was greater than 51 days.
`CO/N=C(\N)c1ccc(COc2ccc(/C(N)=N/OC)cc2Br)cc1.Cl.Cl`: the IC50 is 18.8 µM in series [1], greater than 10.2 µM in series [4], greater than 100 µM in series [5] and 101 µM in series [8]. The selectivity ratio in [2] is less than 1; in series [3], less than 10; in [6] it was 5. Also, in series [9], the MSD is greater than 32.5 days.
For the compound `N=C(N)c1ccc(OCc2ccccc2)cc1`, the IC50 in series [1] was 1.84 µM; in series [4], greater than 3.56 µM; in [8], 127 µM. Moreover, the results for the selectivity ratio in series [3] and in series [6] were less than 36 and 69, respectively.
For the compound `N=C(N)c1ccc(COc2ccc(C(=N)N)cc2I)cc1`, the IC50 in series [1] was 0.017 µM; in series [4] it was 0.006 µM; in [5], 1.94 µM; in series [8], 5.3 µM. Moreover, the selectivity ratio in series [2] was found to be 3; in [3], 898; in series [6], 312. The MSD in series [7] was greater than 41.5 days.
Take `CO/N=C(\N)c1cccc(COc2c(Br)cc(/C(N)=N/OC)cc2OC)c1.Cl.Cl`: the IC50 is 81.5 µM in series [1], 3.35 µM in series [4], greater than 100 µM in series [5] and 70.5 µM in [8]. Besides, the selectivity ratio in [2] was less than 1; in series [3] it was 21; in series [6], less than 1. In addition, in series [9], the MSD was greater than 52.25 days.
Take `COc1ccc(OCc2ccc(C(=N)N)cc2)cc1`: the IC50 is 3.95 µM in series [1], greater than 3.42 µM in series [4] and 143 µM in series [8]. Moreover, the selectivity ratio in [3] was less than 42; in series [6], 36.
`N=C(N)c1cccc(OCc2cccc([N+](=O)[O-])c2)c1`: the IC50 is 0.481 µM in [1], greater than 3.16 µM in [4] and 78.9 µM in series [8]. The selectivity ratio in series [3] was less than 25; in [6], 164.
In the case of `CO/N=C(\N)c1ccc(COc2ccc(/C(N)=N/OC)cc2)cc1.Cl.Cl`, the IC50 in series [1] is greater than 224 µM; in series [4] it was 5.78 µM; in [5] it was greater than 100 µM; in series [8] it was greater than 224 µM. Further, the selectivity ratio in series [2] was 2. In addition, in series [10], the result was inactive. Further, the MSD in series [9] amounted to 13.25 days.
Take `CC(C)NC(=N)c1ccc(COc2ccc(C(=N)NC(C)C)cc2)cc1`: the IC50 in series [1] is 1.35 µM; in series [4], 0.02 µM; in series [5], 26.6 µM; in series [8], greater than 144 µM. Moreover, the selectivity ratio in series [2] is greater than 5; in [3], greater than 7370; in [6] it was greater than 107.
Consider `Cl.Cl.Cl.Cl.N/C(=N\O)c1cccc(COc2c(Cl)cc(/C(N)=N/O)cc2Cl)c1`, for which the IC50 in [1] was 26.4 µM; in series [4], 11.5 µM; in series [5] it was greater than 100 µM; in series [8], 14.4 µM. The selectivity ratio in [2] is less than 1; in [3], 1; in series [6], less than 1. Also, in series [9], the MSD was greater than 53.25 days.
For the compound `N=C(N)c1cccc(COc2cccc([N+](=O)[O-])c2)c1`, the IC50 in series [1] is 7.28 µM; in series [4] it was greater than 3.07 µM; in series [8], 104 µM. The selectivity ratio in series [3] is less than 34; in series [6], 14.
For the compound `N=C(N)c1ccc(-c2ccc(-c3ccc(C(=N)N)cc3)o2)cc1` [FURAMIDINE], in series [7], the MSD is greater than 46 days.
Turning to `Cl.Cl.Cl.N/C(=N\O)c1cccc(COc2ccc(/C(N)=N/O)cc2Cl)c1`, the IC50 in series [1] was 49.2 µM; in [4] it was greater than 11.2 µM; in series [5], greater than 100 µM; in series [8], 2.26 µM. Moreover, the selectivity ratio in [2], in series [3] and in series [6] was less than 1 in each case. For the same compound, the MSD in [9] is greater than 39 days.
Consider `N=C(N)c1ccc(COc2cccc([N+](=O)[O-])c2)cc1`, for which the IC50 in series [1] is 2.12 µM; in [4] it was greater than 3.25 µM; in series [8], 57.8 µM. Besides, the selectivity ratio is less than 18 in series [3] and 27 in series [6].
In the case of `N=C(N)c1cccc(OCc2ccccc2)c1`, the results for the IC50 in series [1], in series [4] and in [8] were 9.32 µM, greater than 3.81 µM and 156 µM, respectively. Besides, the selectivity ratio is less than 41 in series [3] and 17 in series [6].
For `N=C(N)c1ccc(COc2ccc(N)cc2)cc1`, the IC50 is 3 µM in series [1], 2.56 µM in series [4] and greater than 271 µM in [8]. In addition, the selectivity ratio in series [3] was greater than 106; in [6], greater than 90.
`CC(C)c1ccc(OCc2ccc(C(=N)N)cc2)cc1`: the IC50 in series [1] amounted to 1.29 µM; in [4], 2.37 µM; in series [5], 49.5 µM; in series [8], 5.36 µM. Moreover, the selectivity ratio in series [2] is less than 1; in [3], 3; in series [6], 4.
As for `CO/N=C(\N)c1ccc(COc2ccc(/C(N)=N/OC)cc2I)cc1.Cl.Cl`, the results for the IC50 in series [1], in series [4] and in series [8] were 50.4 µM, greater than 10.3 µM and 86.6 µM, respectively. Further, the results for the selectivity ratio in [3] and in [6] were less than 8 and 2, respectively. Besides, the result in series [10] was inactive. In addition, in series [9], the MSD was determined as 29.75 days.
As for `CO/N=C(\N)c1cccc(COc2c(I)cc(/C(N)=N/OC)cc2OC)c1.Cl.Cl`, the IC50 in [1] was 75.1 µM; in [4], 1.12 µM; in [5], greater than 100 µM; in series [8], 81.4 µM. Moreover, the selectivity ratio was less than 1 in [2], 73 in [3] and 1 in series [6]. In addition, in series [9], the MSD stood at 40.25 days.
On to `N=C(N)c1cccc(COc2ccc(C(=N)N)cc2I)c1`, for which the IC50 in [1] came out at 0.005 µM; in series [4], 0.013 µM; in series [5] it was 1.27 µM; in series [8], 6.06 µM. Besides, the selectivity ratio in series [2] amounted to 5; in series [3], 477; in series [6], 1190. For the same compound, the MSD in series [7] is greater than 31.25 days.
Turning to `N=C(N)c1ccc(COc2ccccc2)cc1`, the IC50 in [1] is 3.71 µM; in series [4], greater than 3.56 µM; in [8] it was 167 µM. The selectivity ratio was less than 47 in [3] and 45 in series [6].
